Test results taken from ChEMBL document CHEMBL4513216, “Probing the Open Global Health Chemical Diversity Library for Multistage-Active Starting Points for Next-Generation Antimalarials” (ACS Infect Dis, 2020).

Assay: Toxicity liver stage against HepG2, at 10uM
Type: cell-based
Set-up: test concentration 10 uM, cell line HepG2-A16-CD81EGFP
Details: human, HepG2-A16-CD81EGFP cells; read-out: INHIBITION
Method in brief: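 Uninfected HepG2-A16-CD81EGFP cells, 3 × 10^3 per well, 1536-well, plated on prespotted compound at 10 μM final, parasite-free screening media added to match infected plates; puromycin 10 μM positive, DMSO 0.5% negative; run in parallel with 48 h PbLuc assay at 37 °C, 5% CO2; viability by CellTiter-Glo luminescence, normalized to controls.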

Going from CC(=O)N1CCC2(CC1)CN(C(=O)c1cccc3[nH]ccc13)C2 to Cc1ccc(CN2CC3(CCN(C(=O)c4cscn4)C3)C2)o1, the cytotoxicity at 10 µM rises from -121% to 5.28%.

Compared with N#Cc1cc(F)c(NCCCOCC2CCOC2)c(F)c1 (stereo not given), O=C(NCCOCC1CC1)Nc1ccc(F)cc1 is higher in cytotoxicity at 10 µM: 6.43% for the first, 9.28% for the second.

Compared with COc1cccc(CN(C)C(C)c2ccon2)c1OCCn1ccnc1 (stereo not given), COCCNC(=O)c1cccnc1Sc1cc(OC)ccc1OC is higher in cytotoxicity at 10 µM: -5.17% for the first, 0.734% for the second.

Going from CC(C)CNC(=O)[C@H]1C[C@H]2CN(C(=O)NCC3CCCCC3)C[C@@H]1O2 to O=C(Nc1cccnc1)[C@H]1CN(C2CCCC2)C[C@H]2OCC[C@@H]12, the cytotoxicity at 10 µM rises from -4.81% to 9.81%.

First: Cc1nccn1-c1ccc(N2CCC(NC(C)CC(C)C)CC2)cc1 (stereo not given)
Second: CS(=O)(=O)NC1CCN(C(=O)c2ccc(F)cc2)CC1
The cytotoxicity at 10 µM of the first is lower: 1.71% for the first, 2.3% for the second.

First: Cc1nccc(-c2ccccc2)c1C(=O)N1CC[C@](C)(O)C(C)(C)C1
Second: Cc1ccc(C(=O)N2CCC3(CC2)c2ccccc2[C@@H](N)[C@@H]3O)cc1F
The cytotoxicity at 10 µM of the first is lower: -3.45% for the first, -0.685% for the second.

Compared with O=S(=O)(CC1CCCCC1)NCc1ccnc(O)c1, O=c1[nH]c2ncccc2n1C1CCCCC1 is lower in cytotoxicity at 10 µM: 6.54% for the first, 3.16% for the second.

Going from CCS(=O)(=O)NCc1nc(C)cc(N2CCOCC2)n1 to CCN1CCCN(S(=O)(=O)c2cnc3onc(C)c3c2)CC1, the cytotoxicity at 10 µM rises from -0.978% to 4.62%.

First: COc1ccc(S(=O)(=O)Nc2cccnc2-n2cncn2)c(C)c1
Second: COc1ccc(C(=O)N2C[C@@H](C(=O)O)[C@H](c3ccccc3C)C2)c(O)c1
The cytotoxicity at 10 µM of the first is higher: 3.64% for the first, -4.31% for the second.

Compared with Cc1occc1C(=O)N1CCCN(Cc2nccn2C)CC1, Cn1ccnc1CN1CCC2(CC1)CN(Cc1ccccc1)C(=O)CO2 is lower in cytotoxicity at 10 µM: -1.56% for the first, -3.99% for the second.

Compared with C[C@@H]1CN(S(=O)(=O)N2CCCC2)C[C@@]1(O)C1CC1, CCOc1ccc(Cl)c(C(=O)N2CCCC(N3CCCC3)C2)n1 (stereo not given) is higher in cytotoxicity at 10 µM: -5.07% for the first, 8.29% for the second.

First: Cc1cc(N2CCCC(O)(CN(C)C(=O)CCN)C2)c2cnccc2n1 (stereo not given)
Second: CCc1nc2ccccc2c(=O)n1CC1(O)CCN(C(=O)C2CC2)CC1
The cytotoxicity at 10 µM of the first is higher: -1.49% for the first, -18.3% for the second.

Going from CC(C(=O)NCc1ccnc(N2CCCC2)c1)n1cncn1 (stereo not given) to CC(C(=O)NCc1ccc2c(c1)OCCO2)n1cncn1 (stereo not given), the cytotoxicity at 10 µM falls from -3.43% to -141%.

Going from O=C(c1ccco1)N1CCCC(c2cc(C(F)F)n3ncnc3n2)C1 (stereo not given) to CC(=O)N1CCCC(c2ncncc2-c2ccncc2)C1 (stereo not given), the cytotoxicity at 10 µM falls from 4.4% to -15.3%.

Going from COc1ccc2c(c1)C(C(=O)N(C)CCCc1nccn1C)CC(=O)N2 (stereo not given) to Cn1ccnc1CN1CCCC(CCc2ccc(F)c(F)c2)C1 (stereo not given), the cytotoxicity at 10 µM rises from -56% to -6.9%.

Compared with CN(C)[C@@H]1CCN(C(=O)c2ccsc2)[C@H]1Cc1cccnc1, O=C(CC1CC1)N1CCN(Cc2cccnc2)c2ncccc2C1 is higher in cytotoxicity at 10 µM: -66.7% for the first, 5.15% for the second.

Compared with CCc1cnc(C(C)NC(=O)N2CCCN(CC(F)F)CC2)s1 (stereo not given), CSC(C)CCN1CCCn2nc(CNC(=O)C3CCC3)cc2C1 (stereo not given) is higher in cytotoxicity at 10 µM: -0.423% for the first, 0.812% for the second.

First: O=C(NC[C@H]1OC[C@@H](NC(=O)C2CCCC2)[C@@H]1O)c1ccncc1
Second: O=C(NC[C@H]1OC[C@@H](NC2CCC2)[C@@H]1O)c1cccs1
The cytotoxicity at 10 µM of the first is higher: 5.45% for the first, 1.76% for the second.

Going from COc1nccnc1N1CCCC2(C1)C(=O)N(C)c1ccccc12 (stereo not given) to COc1cccc(-c2nccnc2C2CCN(C(C)=O)CC2)c1, the cytotoxicity at 10 µM rises from -6.47% to 1.47%.

First: COC(=O)Nc1nc2c(s1)CN(C(=O)NCc1cccs1)CC2
Second: COC(=O)N1CC(C)=C(C)CN1C(=O)Nc1cccc(Cl)c1
The cytotoxicity at 10 µM of the first is higher: 3.89% for the first, 0.359% for the second.

Going from Cc1cccc(C(=O)N2CCCN(CCCSCC#N)CC2)c1 to Nc1nccnc1C(=O)N1CCN(CCOc2ccccc2)CC1, the cytotoxicity at 10 µM rises from -150% to 12.8%.

Going from O=C(NCc1cnc2n1CCN(CC1CCOCC1)C2)c1ccno1 to O=C(NCc1cnc2n1CCN(Cc1nccs1)C2)c1ccno1, the cytotoxicity at 10 µM falls from -101% to -104%.

Compared with Cc1noc(CCCC(=O)N2CCNC(=O)C2)n1, Cc1nc(N2CCC3(CCOC3)C2)c2cc[nH]c2n1 (stereo not given) is higher in cytotoxicity at 10 µM: -4.62% for the first, -2.95% for the second.

Going from COc1cccc(CNC(=O)C(c2cccc(F)c2)N2CCOCC2)c1 (stereo not given) to Cc1ccc(C(CNC(=O)NCc2cc[nH]n2)N2CCOCC2)o1 (stereo not given), the cytotoxicity at 10 µM falls from -6.24% to -8.78%.

Compared with Cc1ccc(CN2CCC3(CCN(c4cnn(C)c4)C3=O)C2)s1 (stereo not given), Cc1ccc(CN2C[C@H]3CN(CC4CCN(C)CC4)C(=O)[C@H]3C2)s1 is higher in cytotoxicity at 10 µM: -70% for the first, 2.5% for the second.

Going from CC(C)N(C)CC(=O)NCC(Cc1ccc(F)cc1)C(N)=O (stereo not given) to CCN(C(=O)c1ccc2nnc(C3CCN(C(C)=O)C3)n2c1)C(C)C (stereo not given), the cytotoxicity at 10 µM falls from 13.6% to -107%.

Going from CN1C(=O)CC(c2cnn(C)c2)C12CCN(C(=O)c1ccncc1)CC2 (stereo not given) to CCN1CCCC12CCN(C(=O)c1nccn1C)CC2, the cytotoxicity at 10 µM rises from -84.4% to 7.89%.

First: COCC[C@]1(O)CCN(CC(=O)NCc2ccccc2C)C[C@H]1C
Second: O=C(Cn1cncn1)NCC1CCN(Cc2ccccc2Cl)CC1
The cytotoxicity at 10 µM of the first is lower: -5.31% for the first, -3.84% for the second.

First: CC1CN(C)CCN1CC(=O)NCCOc1ccc2c(c1)OCO2 (stereo not given)
Second: Cn1c(Cl)cnc1CN1CCCC1c1ccc2c(c1)OCCO2 (stereo not given)
The cytotoxicity at 10 µM of the first is lower: -6.66% for the first, -1.29% for the second.

Compared with O=C(CCc1nc2cccnc2[nH]1)Nc1ccc2c(c1)NC(=O)CO2, Cc1cccc(NC(=O)C(C)Nc2cccc(CN3CCOC3=O)c2)c1 (stereo not given) is higher in cytotoxicity at 10 µM: -1.94% for the first, 6.92% for the second.

Going from O=C(c1ccco1)N1CCc2c(COCC3CC3)cncc2C1 to Cn1nnc2c1C(COCC1CC1)CN(C(=O)Cc1ccsc1)C2 (stereo not given), the cytotoxicity at 10 µM rises from -71.3% to -0.11%.

Compared with COCC(C)(CCO)NC(=O)Nc1c(F)cccc1Br (stereo not given), COC(=O)CNC(=O)CCc1cc(Br)cs1 is lower in cytotoxicity at 10 µM: 3.79% for the first, 0.624% for the second.

Going from CC(Cn1cncn1)NC(=O)NCC(C)(C)Cc1ccccc1 (stereo not given) to CC(Cn1cncn1)NC(=O)NCc1csc(N(C)C)n1 (stereo not given), the cytotoxicity at 10 µM falls from 17% to 8.42%.

First: OC(CN1CCOCC1)c1ccc(Br)cc1 (stereo not given)
Second: FC(F)(F)c1ccnc(N2CCCC(N3CCOCC3)C2)c1 (stereo not given)
The cytotoxicity at 10 µM of the first is higher: -6.58% for the first, -24.7% for the second.

Going from CN1CCCc2cc(-c3cncn3CC(=O)NC(C)(C)C)ccc21 to Cc1ccc(CC(=O)N2CCCC2Cn2nc(C)cc2C)cn1 (stereo not given), the cytotoxicity at 10 µM rises from -28.9% to -9.24%.

First: CC(NC(=O)NCCn1ccnc1)c1nncn1C (stereo not given)
Second: CC(Cn1ccnc1)NC(=O)C1(c2ccccc2)CC1 (stereo not given)
The cytotoxicity at 10 µM of the first is lower: -8.92% for the first, -5.74% for the second.

Compared with CC(=O)CC(C)(C)NC(=O)CCN(C)Cc1ccc(Cl)s1, COCC(=O)N[C@H](C)c1onc(-c2ccc(Cl)cc2)c1C(=O)O is lower in cytotoxicity at 10 µM: 7.35% for the first, -5.61% for the second.

Compared with CN1CCN(Cc2cccnc2)C2(CCN(Cc3ccccn3)C2)C1=O (stereo not given), CCCc1nc(N2CCN(Cc3ccccn3)CC2)c2cnn(C)c2n1 is higher in cytotoxicity at 10 µM: -3.66% for the first, 1.89% for the second.

Compared with CN(Cc1cc2cc(F)ccc2[nH]1)C(=O)C1CC(=O)N(C2CCCC2)C1 (stereo not given), O=C(NC1CCCc2c1[nH]c1ccc(F)cc21)c1n[nH]c2c1CCCC2 (stereo not given) is higher in cytotoxicity at 10 µM: -3.26% for the first, 46.4% for the second.

Compared with c1csc(N2[C@H](Cn3cncn3)C[C@@H]3CNCC[C@@H]32)n1, c1csc(-c2nc(CN3CCOC(Cn4cncn4)C3)co2)c1 (stereo not given) is higher in cytotoxicity at 10 µM: -142% for the first, -11.8% for the second.

First: CCc1ccc(CN2CCN(c3cccc(OC)c3)C(=O)C2)nc1
Second: Cc1ccc(CN2CCCC(c3cncc(C)n3)C2)cn1 (stereo not given)
The cytotoxicity at 10 µM of the first is higher: 1.76% for the first, -9.35% for the second.

Compared with Cc1nnsc1C(=O)NCc1cccnc1N1CCCC(O)C1 (stereo not given), CCc1noc(C(C)N2CCN(c3ncnc4sccc34)CC2)n1 (stereo not given) is higher in cytotoxicity at 10 µM: 1.91% for the first, 56.3% for the second.

Compared with Cc1ccc(-c2nc(CNC3CCc4ncnn4C3)co2)cc1 (stereo not given), c1ccc(Cn2cc(CNc3ncnc4c3CCNCC4)cn2)cc1 is higher in cytotoxicity at 10 µM: -3.75% for the first, 1.99% for the second.

Compared with CCN(C)CC(C)Cn1cnc(-c2ccccc2)c1-c1cncn1CC (stereo not given), CCS(=O)(=O)c1ncc(CN(C)CCc2ccccn2)n1CCOC is lower in cytotoxicity at 10 µM: 1.33% for the first, -3.98% for the second.

First: CCC1CCCCN1CCc1ccncc1 (stereo not given)
Second: Fc1ccc(CN2CCO[C@H]3[C@H](OCCN4CCCC4)CC[C@@H]32)cc1
The cytotoxicity at 10 µM of the first is higher: 2.4% for the first, 2.17% for the second.

First: CCCNC(=O)c1ccc(-c2ccco2)[nH]c1=O
Second: COCCn1ccc2c(NC(=O)c3n[nH]c4c3CCC4)cccc21
The cytotoxicity at 10 µM of the first is lower: -5.68% for the first, -1.6% for the second.

Going from O=C(Nc1cnccn1)[C@H]1C[C@H]2OCC[C@H]2N(c2ncc(F)cn2)C1 to COCCOc1ccc(NC(=O)C2CC(=O)N(CC3CC3)C2)cn1 (stereo not given), the cytotoxicity at 10 µM falls from 16.4% to -30.7%.

First: Cn1cc(C[C@H]2[C@@H](OCC3CC3)CCN2C(=O)c2ccc[nH]2)cn1
Second: COCCN1C[C@H]2[C@@H](C1)N(C(=O)COc1ccccc1)CC[C@H]2OC
The cytotoxicity at 10 µM of the first is lower: -72.7% for the first, -1.34% for the second.

Compared with COc1ccccc1NC(=O)NCc1cn[nH]c1, CC(NC(=O)c1cccs1)(C(N)=O)c1cccc(C(F)(F)F)c1 (stereo not given) is lower in cytotoxicity at 10 µM: 16.9% for the first, -3.42% for the second.

Going from Cc1ncc(CN(C)CC(O)c2cccc(C(F)(F)F)c2)s1 (stereo not given) to CCC(C)NC(=O)Cn1c(Nc2cc(C)cc(C)c2)nc(C)cc1=O (stereo not given), the cytotoxicity at 10 µM rises from 1.86% to 9.91%.

Compared with c1cnnc(NCC2CN(CCN3CCCCC3)CCO2)c1 (stereo not given), CCc1nc(C2CCCN(c3nccc(N4CCCC4)n3)C2)no1 (stereo not given) is higher in cytotoxicity at 10 µM: -11.9% for the first, 19% for the second.

Compared with CCN1CCOCC2(CCCN(c3nncs3)C2)C1 (stereo not given), COc1cc(F)ccc1N1CCN(Cc2nnc(C3CC3)o2)CC1 is higher in cytotoxicity at 10 µM: 8.28% for the first, 14.8% for the second.

First: CC1CN(c2ccc(C#N)cn2)CCN1c1ccc2nncn2n1 (stereo not given)
Second: CO[C@@H]1CCN(C2CCOCC2)C[C@@H]1Cc1ccccc1
The cytotoxicity at 10 µM of the first is higher: 1.42% for the first, -4.87% for the second.

Going from CC(=O)N1CCc2nnc(C3CCCCN3CC3CC3)n2CC1 (stereo not given) to CC1(C)[C@@H]2CC=C(CN3CCCn4nc(CCC(=O)O)cc4C3)[C@H]1C2, the cytotoxicity at 10 µM falls from -15.4% to -40.2%.

First: COCCNC(=O)CCN1C(=O)CC2(CCCC2)C1=O
Second: CC(C)(C)c1n[nH]cc1CNC1CCC(C(F)(F)F)CC1 (stereo not given)
The cytotoxicity at 10 µM of the first is lower: 2.34% for the first, 4.25% for the second.
